Tests used:
[1] = biological target: Cyclin-dependent kinase 2 (Homo sapiens) (UniProt P24941); assay: Inhibition of CDK2 at 5 uM
[2] = system: Mus musculus; assay: Toxicity in Swiss Webster mouse assessed as amylase level at 10 mg/kg, ip daily for 7 days measured after 7 days; type: organism-based; set-up: dose 10 mg/kg, route intraperitoneal; details: in vivo, 168 h
[3] = system: Mus musculus; assay: Toxicity in Swiss Webster mouse assessed as creatinine level at 10 mg/kg, ip daily for 7 days measured after 7 days; type: organism-based; set-up: dose 10 mg/kg, route intraperitoneal; details: in vivo, 168 h
[4] = system: Mus musculus; assay: Toxicity in Swiss Webster mouse assessed as lymphocyte count at 10 mg/kg, ip daily for 7 days measured after 7 days; type: organism-based; set-up: dose 10 mg/kg, route intraperitoneal; details: in vivo, 168 h
[5] = system: Mus musculus; assay: Toxicity in Swiss Webster mouse assessed as lymphocyte count at 3 mg/kg, ip daily for 7 days measured after 7 days; type: organism-based; set-up: dose 3 mg/kg, route intraperitoneal; details: in vivo, 168 h
[6] = biological target: Cytoplasmic tyrosine-protein kinase BMX (Homo sapiens) (UniProt P51813); assay: Inhibition of BMX at 5 uM
[7] = system: Mus musculus; assay: Toxicity in Swiss Webster mouse assessed as white blood cell count at 50 mg/kg, ip daily for 7 days measured after 7 days; type: organism-based; set-up: dose 50 mg/kg, route intraperitoneal; details: in vivo, 168 h
How it was run: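 Six-week-old female Swiss Webster mice (about 25 g) received intraperitoneal injections daily for 7 days. Doses were 3, 10 or 50 mg/kg, with a vehicle group (30% PEG-400, 5% Tween-80, 65% DMSO). Values are reported as ranges per group.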

[8] = biological target: Tyrosine-protein kinase ABL1 (Homo sapiens) (UniProt P00519); assay: Inhibition of ABL at 5 uM
[9] = Inhibition of CAMK2 at 5 uM
[10] = system: Mus musculus; assay: Toxicity in Swiss Webster mouse assessed as alanine aminotransferase level at 50 mg/kg, ip daily for 7 days measured after 7 days; type: organism-based; set-up: dose 50 mg/kg, route intraperitoneal; details: in vivo, 168 h
[11] = biological target: Rho-associated protein kinase 2 (Homo sapiens) (UniProt O75116); assay: Inhibition of ROCK2 at 5 uM
[12] = Inhibition of PKGalpha at 5 uM
[13] = system: Mus musculus; assay: Toxicity in Swiss Webster mouse assessed as monocyte count at 3 mg/kg, ip daily for 7 days measured after 7 days; type: organism-based; set-up: dose 3 mg/kg, route intraperitoneal; details: in vivo, 168 h

Chain of Cytoplasmic tyrosine-protein kinase BMX (Homo sapiens) (P51813 whole entry): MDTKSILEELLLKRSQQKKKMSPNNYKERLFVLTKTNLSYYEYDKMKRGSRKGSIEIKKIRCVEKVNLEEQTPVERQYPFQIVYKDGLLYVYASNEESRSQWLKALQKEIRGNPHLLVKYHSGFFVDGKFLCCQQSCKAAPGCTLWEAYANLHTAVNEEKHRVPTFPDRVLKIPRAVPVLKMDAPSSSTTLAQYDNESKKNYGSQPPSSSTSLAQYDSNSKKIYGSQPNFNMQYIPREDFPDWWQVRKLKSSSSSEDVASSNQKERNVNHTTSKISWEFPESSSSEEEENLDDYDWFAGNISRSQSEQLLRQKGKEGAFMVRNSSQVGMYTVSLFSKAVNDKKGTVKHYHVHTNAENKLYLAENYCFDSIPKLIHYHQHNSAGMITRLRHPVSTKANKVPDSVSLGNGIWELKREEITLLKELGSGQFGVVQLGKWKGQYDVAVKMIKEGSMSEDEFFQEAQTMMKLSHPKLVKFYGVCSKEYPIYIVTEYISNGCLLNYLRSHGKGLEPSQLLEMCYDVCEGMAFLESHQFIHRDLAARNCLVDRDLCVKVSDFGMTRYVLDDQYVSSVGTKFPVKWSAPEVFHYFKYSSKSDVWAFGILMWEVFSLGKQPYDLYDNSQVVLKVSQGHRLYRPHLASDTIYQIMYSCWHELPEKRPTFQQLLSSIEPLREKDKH
Chain of Rho-associated protein kinase 2 (Homo sapiens) (O75116 whole entry, looked up): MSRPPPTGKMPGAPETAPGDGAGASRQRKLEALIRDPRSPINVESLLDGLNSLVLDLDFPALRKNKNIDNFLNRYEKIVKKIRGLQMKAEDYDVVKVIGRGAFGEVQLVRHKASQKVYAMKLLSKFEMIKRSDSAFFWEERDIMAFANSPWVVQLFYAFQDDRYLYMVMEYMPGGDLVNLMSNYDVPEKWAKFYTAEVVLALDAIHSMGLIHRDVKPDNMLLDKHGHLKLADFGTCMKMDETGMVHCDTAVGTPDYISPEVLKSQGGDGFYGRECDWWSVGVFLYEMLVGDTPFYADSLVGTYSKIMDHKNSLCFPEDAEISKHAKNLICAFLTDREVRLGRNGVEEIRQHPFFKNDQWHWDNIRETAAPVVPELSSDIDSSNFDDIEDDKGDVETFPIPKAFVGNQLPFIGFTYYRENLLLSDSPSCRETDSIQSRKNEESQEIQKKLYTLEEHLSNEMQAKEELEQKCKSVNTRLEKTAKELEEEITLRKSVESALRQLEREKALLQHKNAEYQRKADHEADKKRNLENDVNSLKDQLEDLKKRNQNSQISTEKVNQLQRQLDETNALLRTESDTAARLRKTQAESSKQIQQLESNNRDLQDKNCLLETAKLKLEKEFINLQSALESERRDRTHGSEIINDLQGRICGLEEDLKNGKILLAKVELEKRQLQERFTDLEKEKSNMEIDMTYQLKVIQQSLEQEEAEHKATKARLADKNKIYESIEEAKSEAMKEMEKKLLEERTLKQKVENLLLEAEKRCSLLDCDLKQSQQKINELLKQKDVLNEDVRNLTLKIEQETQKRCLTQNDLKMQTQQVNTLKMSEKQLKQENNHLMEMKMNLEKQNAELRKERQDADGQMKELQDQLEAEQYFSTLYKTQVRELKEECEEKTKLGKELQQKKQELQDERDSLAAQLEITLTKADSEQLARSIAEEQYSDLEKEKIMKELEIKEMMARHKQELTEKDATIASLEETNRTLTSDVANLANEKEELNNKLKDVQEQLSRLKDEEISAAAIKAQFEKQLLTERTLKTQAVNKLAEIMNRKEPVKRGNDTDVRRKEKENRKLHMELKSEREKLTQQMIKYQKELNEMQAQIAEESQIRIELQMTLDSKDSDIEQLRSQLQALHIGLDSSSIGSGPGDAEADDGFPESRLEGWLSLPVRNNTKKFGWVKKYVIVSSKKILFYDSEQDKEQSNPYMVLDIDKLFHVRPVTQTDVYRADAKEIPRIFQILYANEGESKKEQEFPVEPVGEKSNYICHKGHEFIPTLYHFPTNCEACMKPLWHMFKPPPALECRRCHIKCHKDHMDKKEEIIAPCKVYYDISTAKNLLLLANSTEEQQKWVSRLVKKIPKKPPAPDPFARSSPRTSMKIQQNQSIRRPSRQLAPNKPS
Chain of Tyrosine-protein kinase ABL1 (Homo sapiens) (P00519 whole entry): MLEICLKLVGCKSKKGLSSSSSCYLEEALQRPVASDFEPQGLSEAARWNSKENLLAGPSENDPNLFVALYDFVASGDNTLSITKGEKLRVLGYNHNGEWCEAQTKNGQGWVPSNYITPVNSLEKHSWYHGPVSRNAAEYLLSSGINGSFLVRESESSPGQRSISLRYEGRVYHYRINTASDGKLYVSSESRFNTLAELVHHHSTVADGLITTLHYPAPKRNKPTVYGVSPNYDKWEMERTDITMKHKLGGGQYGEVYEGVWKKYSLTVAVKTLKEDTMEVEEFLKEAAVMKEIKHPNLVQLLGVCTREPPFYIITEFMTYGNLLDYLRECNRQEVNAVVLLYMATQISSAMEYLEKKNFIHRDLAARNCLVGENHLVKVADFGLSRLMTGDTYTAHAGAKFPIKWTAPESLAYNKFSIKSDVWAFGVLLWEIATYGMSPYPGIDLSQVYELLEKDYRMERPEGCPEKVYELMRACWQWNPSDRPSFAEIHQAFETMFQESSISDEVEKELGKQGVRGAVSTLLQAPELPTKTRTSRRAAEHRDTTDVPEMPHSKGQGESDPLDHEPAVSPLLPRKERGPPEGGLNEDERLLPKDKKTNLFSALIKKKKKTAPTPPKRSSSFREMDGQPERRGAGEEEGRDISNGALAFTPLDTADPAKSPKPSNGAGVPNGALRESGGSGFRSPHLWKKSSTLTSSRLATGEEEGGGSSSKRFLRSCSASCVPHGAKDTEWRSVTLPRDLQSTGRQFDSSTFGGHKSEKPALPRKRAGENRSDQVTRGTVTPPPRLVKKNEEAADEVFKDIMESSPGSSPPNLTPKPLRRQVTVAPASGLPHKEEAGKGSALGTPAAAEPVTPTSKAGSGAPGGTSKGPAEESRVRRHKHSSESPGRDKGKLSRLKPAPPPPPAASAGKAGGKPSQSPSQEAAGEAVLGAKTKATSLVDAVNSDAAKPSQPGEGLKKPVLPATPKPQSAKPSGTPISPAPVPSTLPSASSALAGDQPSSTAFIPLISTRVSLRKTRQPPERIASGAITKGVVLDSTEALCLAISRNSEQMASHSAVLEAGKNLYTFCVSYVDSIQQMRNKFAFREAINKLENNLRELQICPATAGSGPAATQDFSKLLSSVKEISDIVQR

CCCOc1ccc(/C=C2\SC(=O)NC2=O)cc1
inhibition [1]: -2% | Activity [2]: 816 U/L | Activity [3]: 0.2 mg/dL | Activity [4]: 3.94 ×10⁹ /L | Activity [5]: 3.61 ×10⁹ /L | inhibition [6]: 10% | Activity [7]: 3.65 ×10⁹ /L | inhibition [8]: 6% | inhibition [9]: -1% | Activity [10]: 37 U/L | inhibition [11]: 5% | inhibition [12]: 0% | Activity [13]: 0.11 ×10⁹ /L

From ChEMBL document CHEMBL1139352, “Synthesis and evaluation of novel inhibitors of Pim-1 and Pim-2 protein kinases” (J Med Chem, 2009)
